Laboratory results: article PMC12103582 (Nature Communications, 2025)

Legend:
[1] = system: patients who underwent elective abdominal surgery; assay: HSK21542-303: safety; format: in vivo, human
Outline: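 First dose given by i.v. pump within 10 min of randomization and a resting NRS ≥4 (within 4 h postsurgery); three doses 8 h ±15 min apart. Rescue flurbiprofen axetil 50 mg i.v. Antiemetic on demand only, tropisetron 2.5 mg preferred. TEAEs graded by CTCAE v5.0, with labs, ECG and vital signs over an 8-day follow-up.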

[2] = system: postoperative pain in patients who underwent elective abdominal surgery; assay: HSK21542-303 phase 3 trial: efficacy; format: in vivo, human; details: for SPID0–12h, LS mean (SE): 1.0 μg/kg (tramadol 50 mg/dose) i.v. at 0, 8, 16 h; for Time to rescue analgesic initiation, P25 (95% CI): 25th percentile; for Cumulative rescue analgesic dose 0–12h / Cumulative rescue analgesic dose 0–24 h: flurbiprofen axetil i.v.; for Cumulative rescue analgesic dose 0–12h / Cumulative rescue analgesic dose 0–24 h / Duration of analgesic effect / Patient satisfaction score / Physician satisfaction score: mean (SD); for Rescue analgesic received 0–12h, n (%) / Rescue analgesic received 0–24 h, n (%): rescue flurbiprofen axetil 50 mg i.v.; for NRS ≤3 12 h, n (%) / NRS ≤3 24 h, n (%): resting pain; for Patient satisfaction score / Physician satisfaction score: scale 0–10 at 24 h
[3] = cited from earlier work
[4] = HSK21542-303, follow-up period, arms taken as HSK21542 vs tramadol vs placebo
[5] = HSK21542-303, FAS, flurbiprofen axetil 50 mg i.v.

Compound: COc1cccc(C2(O)CCCCC2CN(C)C)c1 (stereo not drawn) [Tramadol, tramadol]
- incidence of nausea ([1]; HSK21542-303): 41.9%
- incidence of vomiting ([1]; HSK21542-303): 38.0%
- patients administered antiemetics within 24 h post first dose ([1]; HSK21542-303): 54 (41.9%) n (%)
- patients with TEAEs that led to study withdrawal ([1]; HSK21542-303): two
- Anemia ([1]; HSK21542-303, safety set): 16 (12.4) n (%)
- Decreased lymphocyte count ([1]; HSK21542-303, safety set): 0 n (%)
- Decreased serum potassium ([1]; HSK21542-303, safety set): 3 (2.3) n (%)
- Decreased thyroid-stimulating hormone ([1]; HSK21542-303, safety set): 0 n (%)
- Drug-related TEAE ([1]; HSK21542-303, safety set): 74 (57.4) n (%)
- Fever ([1]; HSK21542-303, safety set): 10 (7.8) n (%)
- Hematuria ([1]; HSK21542-303, safety set): 2 (1.6) n (%)
- Hypokalemia ([1]; HSK21542-303, safety set): 10 (7.8) n (%)
- Inflammation ([1]; HSK21542-303, safety set): 1 (0.8) n (%)
- Nausea ([1]; HSK21542-303, safety set): 54 (41.9) n (%)
- SAE ([1]; HSK21542-303, safety set): 1 (0.8) n (%)
- Vomiting ([1]; HSK21542-303, safety set): 49 (38.0) n (%)
- Any AE ([1]; HSK21542-303, safety set, 1.0 μg/kg (tramadol 50 mg/dose) i.v. at 0, 8, 16 h): 108 (83.7) n (%)
- SAE ([1]; HSK21542-303, safety set, listed as tramadol): One
- abnormal diastolic blood pressure [1, 4]: 0 cases
- abnormal heart rate [1, 4]: 1 case
- abnormal systolic blood pressure [1, 4]: 0 case
- patients with NRS ≤3 within 12 h ([2]; HSK21542-303, FAS): 51.2%
- patients with NRS ≤3 within 24 h ([2]; HSK21542-303, FAS): 48.1%
- SPID0–12h, LS mean (SE) ([2]; HSK21542-303, FAS): −28.7 (1.11)
- Time to rescue analgesic initiation, P25 (95% CI) ([2]; HSK21542-303, FAS): 1.17 (0.53, 4.57) h
- patients who received rescue analgesics within 0–12 h after first dose [2, 5]: 34.1%
- patients who received rescue analgesics within 0–24 h after first dose [2, 5]: 35.7%
- Cumulative rescue analgesic dose 0–12h ([2]; HSK21542-303, FAS): 26.7 (44.21) mg
- Cumulative rescue analgesic dose 0–24 h ([2]; HSK21542-303, FAS): 29.3 (46.78) mg
- Duration of analgesic effect ([2]; HSK21542-303, FAS): 21.3 (5.46) h
- Rescue analgesic received 0–12h, n (%) ([2]; HSK21542-303, FAS): 44 (34.1) n (%)
- Rescue analgesic received 0–24 h, n (%) ([2]; HSK21542-303, FAS): 46 (35.7) n (%)
- NRS ≤3 12 h, n (%) ([2]; HSK21542-303, FAS): 66 (51.2) n (%)
- NRS ≤3 24 h, n (%) ([2]; HSK21542-303, FAS): 62 (48.1) n (%)
- Patient satisfaction score ([2]; HSK21542-303, FAS): 8.5 (1.58)
- Physician satisfaction score ([2]; HSK21542-303, FAS): 8.4 (1.42)
- SPID0–12h, LS mean (SE) ([2]; HSK21542-303, PPS): −29.8 (0.99)
- Time to rescue analgesic initiation, P25 (95% CI) ([2]; HSK21542-303, PPS): 1.89 (0.60, 12.73) h
- Cumulative rescue analgesic dose 0–12h ([2]; HSK21542-303, PPS): 23.3 (39.39) mg
- Cumulative rescue analgesic dose 0–24 h ([2]; HSK21542-303, PPS): 26.0 (42.68) mg
- Duration of analgesic effect ([2]; HSK21542-303, PPS): 22.4 (3.09) h
- Rescue analgesic received 0–12h, n (%) ([2]; HSK21542-303, PPS): 39 (32.5) n (%)
- Rescue analgesic received 0–24 h, n (%) ([2]; HSK21542-303, PPS): 41 (34.2) n (%)
- NRS ≤3 12 h, n (%) ([2]; HSK21542-303, PPS): 63 (52.5) n (%)
- NRS ≤3 24 h, n (%) ([2]; HSK21542-303, PPS): 59 (49.2) n (%)
- Patient satisfaction score ([2]; HSK21542-303, PPS): 8.5 (1.59)
- Physician satisfaction score ([2]; HSK21542-303, PPS): 8.4 (1.43)
- excretion [3]: mainly excreted via the kidneys
